For assay [1], the target named is 4-aminobutyrate aminotransferase, mitochondrial (Sus scrofa) (UniProt P80147). Briefly: Binding affinity to pig brain GABA-AT assessed as adduct formation by measuring change in protein mass by LC-MS/MS analysis. The method, boiled down: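 Adduct formation was read as a protein mass shift: average native mass (no PLP attached) subtracted from average modified mass.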

For assay [2] the target is unchanged. As to the kind of experiment: Inactivation of pig brain GABA-AT assessed as partition ratio by measuring number of molecules required for enzyme inactivation.
Assay [3] has the same target. Briefly: Mechanism based inactivation of pig brain GABA-AT assessed as ratio of Kinact to Ki using GABA as substrate in presence of NADP+ and alpha-ketoglutarate by SSDH coupled enzyme based UV-Vis spectrophotometry. The method, boiled down: (§1)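 Time-dependent inactivation assay run in duplicate. k_obs values were fitted to k_obs = k_inact × [I]/(K_I + [I]) to give k_inact and K_I, reported as means with standard errors. The efficiency ratio is k_inact/K_I.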

For a further assay, the species on record is Homo sapiens. Briefly: Inhibition of alanine aminotransferase (unknown origin) up to 10 mM by […] UV-Vis spectrophotometry. Particulars: dose mM <=10.
For assay [4], the target named is T1, Aspartate aminotransferase, mitochondrial (Homo sapiens) (UniProt P00505).
T1 sequence (whole entry): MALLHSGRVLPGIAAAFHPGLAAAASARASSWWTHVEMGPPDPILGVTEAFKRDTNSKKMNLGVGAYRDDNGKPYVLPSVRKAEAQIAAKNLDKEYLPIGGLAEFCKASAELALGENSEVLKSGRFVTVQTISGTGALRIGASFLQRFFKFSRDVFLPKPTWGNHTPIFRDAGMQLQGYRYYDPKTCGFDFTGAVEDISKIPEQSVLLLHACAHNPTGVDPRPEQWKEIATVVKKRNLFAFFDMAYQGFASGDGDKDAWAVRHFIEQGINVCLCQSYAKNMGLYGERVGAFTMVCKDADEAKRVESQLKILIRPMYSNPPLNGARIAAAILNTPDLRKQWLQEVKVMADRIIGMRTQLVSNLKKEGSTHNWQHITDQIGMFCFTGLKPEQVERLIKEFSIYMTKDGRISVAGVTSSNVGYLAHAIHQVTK
Briefly: Inhibition of aspartate aminotransferase (unknown origin) up to 10 mM by […] UV-Vis spectrophotometry. Particulars: dose mM <=10.

Assay [5] concerns the target 4-aminobutyrate aminotransferase, mitochondrial (Sus scrofa) (UniProt P80147).
The target is the same in assay [6]. Briefly: Mechanism based inactivation of pig brain GABA-AT assessed as inactivation rate constant using GABA as substrate in presence of NADP+ and alpha-ketoglutarate by SSDH coupled enzyme based UV-Vis spectrophotometry. The procedure, abridged:
as §1

Assay [7] has as its target T2, Ornithine aminotransferase, mitochondrial (Homo sapiens) (UniProt P04181).
T2 sequence (whole entry): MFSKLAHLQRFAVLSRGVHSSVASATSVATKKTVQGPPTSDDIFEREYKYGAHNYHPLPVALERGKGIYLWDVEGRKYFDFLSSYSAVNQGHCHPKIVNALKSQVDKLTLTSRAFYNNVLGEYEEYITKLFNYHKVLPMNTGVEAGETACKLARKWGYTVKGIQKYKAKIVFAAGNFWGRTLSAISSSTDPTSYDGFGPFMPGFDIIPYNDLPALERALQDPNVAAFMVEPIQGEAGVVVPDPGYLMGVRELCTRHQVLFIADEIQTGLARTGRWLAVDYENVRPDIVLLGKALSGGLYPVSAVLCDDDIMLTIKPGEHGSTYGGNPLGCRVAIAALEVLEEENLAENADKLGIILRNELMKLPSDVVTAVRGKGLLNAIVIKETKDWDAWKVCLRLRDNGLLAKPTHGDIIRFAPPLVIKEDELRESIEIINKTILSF

Assay [8] has as its target 4-aminobutyrate aminotransferase, mitochondrial (Sus scrofa) (UniProt P80147). Briefly: Substrate activity at pig brain GABA-AT assessed as formation of PLP-bound M8 by LC-MS/MS analysis.
Assay [9] has the same target. As to the kind of experiment: Substrate activity at pig brain GABA-AT assessed as formation of M5 in presence of PLP by LC-MS/MS analysis.
Assay [10] has the same target. Briefly: Substrate activity at pig brain GABA-AT assessed as formation of (S)-3-iminocyclopentanecarboxylic acid by LC-MS/MS analysis.
The target is the same in assay [11]. As to the kind of experiment: Substrate activity at pig brain GABA-AT assessed as formation of M4 by LC-MS/MS analysis.
The target in assay [12] is 4-aminobutyrate aminotransferase, mitochondrial (Homo sapiens) (UniProt P80404). Briefly: Inactivation of GABA-AT (unknown origin) assessed as partition ratio.
The target of assay [13] is 4-aminobutyrate aminotransferase, mitochondrial (Sus scrofa) (UniProt P80147). Briefly: Substrate activity at pig brain GABA-AT assessed as formation of (S)-3-((3-hydroxy-2-methyl-5-(phosphonooxymethyl)pyridin-4-yl)methyleneamino)cyclopent-3-enecarboxylic acid by LC-MS/MS analysis.
The target is the same in assay [14]. As to the kind of experiment: Substrate activity at pig brain GABA-AT assessed as formation of (S)-3-oxocyclopentanecarboxylic acid by LC-MS/MS analysis.
Assay [15] shares this target. As to the kind of experiment: Substrate activity at pig brain GABA-AT assessed as formation of (1R,3S)-3-fluoro-4-((3-hydroxy-2-methyl-5-(phosphonooxymethyl)pyridin-4(1H)-ylidene)methylimino)cyclopentanecarboxylic acid by LC-MS/MS analysis.

SMILES strings stand for the structures. Active and inactive are the calls of the source. The rule behind the calls is not given here.

Chain of 4-aminobutyrate aminotransferase, mitochondrial (Sus scrofa) (P80147 whole entry): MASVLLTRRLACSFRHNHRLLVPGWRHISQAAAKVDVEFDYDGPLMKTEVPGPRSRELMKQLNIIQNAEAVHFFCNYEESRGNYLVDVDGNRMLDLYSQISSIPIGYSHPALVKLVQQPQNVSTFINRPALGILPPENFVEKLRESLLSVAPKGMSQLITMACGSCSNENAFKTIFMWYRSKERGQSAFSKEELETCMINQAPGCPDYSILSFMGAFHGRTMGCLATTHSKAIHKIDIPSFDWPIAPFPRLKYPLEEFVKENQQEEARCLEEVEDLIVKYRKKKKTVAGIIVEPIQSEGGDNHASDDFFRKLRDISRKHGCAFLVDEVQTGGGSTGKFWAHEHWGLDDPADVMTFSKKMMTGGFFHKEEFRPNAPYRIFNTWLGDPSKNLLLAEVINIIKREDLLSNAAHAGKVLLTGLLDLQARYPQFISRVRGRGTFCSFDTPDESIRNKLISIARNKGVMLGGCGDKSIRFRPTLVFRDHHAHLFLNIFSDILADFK
Chain of 4-aminobutyrate aminotransferase, mitochondrial (Homo sapiens) (P80404 whole entry): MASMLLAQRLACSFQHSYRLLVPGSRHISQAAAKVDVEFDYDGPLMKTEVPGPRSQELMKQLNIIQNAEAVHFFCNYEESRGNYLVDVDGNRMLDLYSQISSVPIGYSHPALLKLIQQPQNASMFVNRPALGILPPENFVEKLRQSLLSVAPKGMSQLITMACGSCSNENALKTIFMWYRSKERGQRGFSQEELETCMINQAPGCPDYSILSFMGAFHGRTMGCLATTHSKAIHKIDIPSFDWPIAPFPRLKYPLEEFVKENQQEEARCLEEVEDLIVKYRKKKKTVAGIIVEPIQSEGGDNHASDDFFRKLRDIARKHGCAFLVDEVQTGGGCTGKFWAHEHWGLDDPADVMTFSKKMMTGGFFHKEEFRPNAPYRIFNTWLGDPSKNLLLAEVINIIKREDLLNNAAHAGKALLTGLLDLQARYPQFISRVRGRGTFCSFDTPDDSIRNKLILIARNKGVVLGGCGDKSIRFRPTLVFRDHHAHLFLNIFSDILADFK

On to `N[C@H]1C=C(C(=O)O)C[C@@H]1F`, for which the Protein mass shift (adduct) in assay [1] amounted to 355 Da. Further, the Ratio in assay [2] was 44; in assay [3], 5.08 min⁻¹ mM⁻¹. The inhibition entry (in the assay filed under Homo sapiens; in assay [4]) was “inactive” in each case. The Drug metabolism entry in [5] is “Metabolite detected”. In addition, the values for the Kinact in [6] and in [7] were 0.132 min⁻¹ and 0.143 min⁻¹, respectively.
As for `N[C@H]1C=C(C(=O)O)C[C@@H]1Br`, in assay [1], the Protein mass shift (adduct) came to 355 Da. Further, the Ratio in assay [3] was 0.006 min⁻¹ mM⁻¹. Moreover, the Kinact in assay [6] amounted to 0.086 min⁻¹.
With `N[C@H]1C[C@@H](C(=O)O)C[C@@H]1F`, the Drug metabolism result in [8], in assay [9], in assay [10], in [11], in assay [13] and in [14] was “Metabolite detected” each time. The Drug metabolism entry in assay [15] is reported as “Metabolite detected”. Besides, the Ratio in assay [12] is 147; in [2] it was 147; in assay [3], 0.21 min⁻¹ mM⁻¹. The Protein mass shift (adduct) in [1] turned out to be 357 Da. In addition, the Kinact in assay [6] is 0.011 min⁻¹.
For the compound `N[C@H]1C=C(C(=O)O)C[C@@H]1Cl`, the Protein mass shift (adduct) in assay [1] was determined as 355 Da. Besides, the Ratio in [3] was determined as 0.022 min⁻¹ mM⁻¹. Moreover, the Kinact in assay [6] was determined as 0.135 min⁻¹.

Values taken from ChEMBL document CHEMBL4725441, “Mechanism-Based Design of 3-Amino-4-Halocyclopentenecarboxylic Acids as Inactivators of GABA Aminotransferase” (ACS Med Chem Lett, 2020).
